Screening data (PubChem)
In the library only some 1.8% were active in any assay of this set; here they are far more common.
Rin1-Abl PPI inh = inhibitors of human Rin1-Abl protein interaction. P00519+Q13671. TR-FRET Rin1/Abl binding, biochemical. inhibition, % at 7.35 µM. actives 0.4% (n = 360,000). AID 588664; in the data active = inhibition above about 5%, passing the limit was not always enough
Target sequence (P00519 whole entry, looked up): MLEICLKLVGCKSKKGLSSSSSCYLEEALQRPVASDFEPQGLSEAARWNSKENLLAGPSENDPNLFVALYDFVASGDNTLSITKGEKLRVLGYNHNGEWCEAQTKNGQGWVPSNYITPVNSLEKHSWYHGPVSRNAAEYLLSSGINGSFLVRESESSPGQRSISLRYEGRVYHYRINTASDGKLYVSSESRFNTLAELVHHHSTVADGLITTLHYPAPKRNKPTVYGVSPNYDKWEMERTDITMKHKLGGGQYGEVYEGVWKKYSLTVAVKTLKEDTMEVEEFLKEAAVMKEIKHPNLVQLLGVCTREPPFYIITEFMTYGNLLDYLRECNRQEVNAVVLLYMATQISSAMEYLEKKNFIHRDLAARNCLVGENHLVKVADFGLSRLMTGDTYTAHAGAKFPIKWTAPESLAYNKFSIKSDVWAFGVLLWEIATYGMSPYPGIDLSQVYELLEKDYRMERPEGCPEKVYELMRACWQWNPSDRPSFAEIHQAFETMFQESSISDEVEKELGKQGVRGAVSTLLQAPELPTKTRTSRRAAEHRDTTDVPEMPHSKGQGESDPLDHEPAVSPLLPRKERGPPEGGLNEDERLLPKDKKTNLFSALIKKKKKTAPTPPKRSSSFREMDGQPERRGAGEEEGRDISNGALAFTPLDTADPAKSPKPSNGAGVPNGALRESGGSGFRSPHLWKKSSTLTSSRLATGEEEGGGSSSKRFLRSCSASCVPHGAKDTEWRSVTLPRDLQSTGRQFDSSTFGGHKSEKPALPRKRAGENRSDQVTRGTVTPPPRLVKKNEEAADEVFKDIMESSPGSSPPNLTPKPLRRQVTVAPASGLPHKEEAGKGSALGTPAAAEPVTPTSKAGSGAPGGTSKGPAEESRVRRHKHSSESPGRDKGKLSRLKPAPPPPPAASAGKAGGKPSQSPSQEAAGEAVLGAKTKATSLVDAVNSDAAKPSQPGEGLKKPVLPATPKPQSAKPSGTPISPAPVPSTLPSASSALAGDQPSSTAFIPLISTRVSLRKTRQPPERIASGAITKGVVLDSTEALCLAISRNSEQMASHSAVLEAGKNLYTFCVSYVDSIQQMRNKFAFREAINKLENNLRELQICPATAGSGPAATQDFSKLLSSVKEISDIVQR
Target sequence (Q13671 whole entry, looked up): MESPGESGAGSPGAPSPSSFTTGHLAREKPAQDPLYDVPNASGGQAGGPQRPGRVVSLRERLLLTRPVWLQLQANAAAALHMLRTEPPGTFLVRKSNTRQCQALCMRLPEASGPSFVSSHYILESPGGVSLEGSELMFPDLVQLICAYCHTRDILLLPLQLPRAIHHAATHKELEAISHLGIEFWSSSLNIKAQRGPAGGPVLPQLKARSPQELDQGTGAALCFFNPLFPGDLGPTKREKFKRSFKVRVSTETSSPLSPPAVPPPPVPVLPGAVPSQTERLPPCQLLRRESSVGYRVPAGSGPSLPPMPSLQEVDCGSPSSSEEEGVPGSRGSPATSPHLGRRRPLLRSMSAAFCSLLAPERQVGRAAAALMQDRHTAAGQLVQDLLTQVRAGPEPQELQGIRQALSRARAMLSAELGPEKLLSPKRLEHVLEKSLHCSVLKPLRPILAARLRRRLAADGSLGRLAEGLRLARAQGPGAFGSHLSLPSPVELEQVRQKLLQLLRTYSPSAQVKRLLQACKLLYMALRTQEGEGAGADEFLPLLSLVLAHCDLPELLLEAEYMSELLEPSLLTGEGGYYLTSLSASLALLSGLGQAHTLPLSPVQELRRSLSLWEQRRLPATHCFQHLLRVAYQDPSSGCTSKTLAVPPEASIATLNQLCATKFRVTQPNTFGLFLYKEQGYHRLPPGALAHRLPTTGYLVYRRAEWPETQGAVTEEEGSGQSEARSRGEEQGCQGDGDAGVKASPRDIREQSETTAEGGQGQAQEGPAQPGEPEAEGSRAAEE
TbMetRS inhib = blocks T. brucei methionyl-tRNA synthetase activity; purified T. brucei MetRS, ATP depletion, Kinase-Glo luminescence; actives 0.4% (n = 360,000); inhibition, % at 11.9 µM; AID 624268;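 active = inhibition above a per-plate cutoff of the control wells' mean inhibition plus 3 SD, cut at about 5.5% in these data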;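 note: 0% = DMSO wells median and 100% = median of wells with control inhibitor compound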
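Test system: purified T. brucei MetRS enzyme. Also added: ATP, methionine and E. coli bulk tRNA substrates. Compound: 11.9 µM single point. Schedule: 15 min enzyme-compound preincubation, 2 h reaction, 10 min detection, 25 °C. Signal: luciferase luminescence of residual ATP, Kinase-Glo. Evaluation: percent inhibition versus plate control medians. Controls: DMSO wells, low control.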
Rev-erbA mod = modulates human Rev-erb alpha binding to DNA | actives 0.79% (n = 370,000) | activity, % at 10 µM | Rev-erbα–FITC-DNA binding, fluorescence polarization, 90 min;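 active = activity above about 14%, limit read from the data; passing the limit was not always enough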;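 note: 0% = DMSO wells with 35 nM protein and 100% = DMSO wells with 750 nM protein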
PG9 Ab binder = small molecules binding HIV-1 gp120 antibody PG9. actives 0.43% (n = 360,000). TR-FRET gp120-PG9 antibody binding. inhibition, % at 6.7 µM; in the data active = inhibition above about 8.5%
Rin1-Abl confirm = Rin1-Abl interaction inhibition confirmation; shares compounds with Rin1-Abl PPI inh; inhibition, % at 7.35 µM; actives 49% (n = 1,300); TR-FRET Rin1-Abl binding, purified proteins; AID 602124
GFP quench-1 = GFP fluorescence interference artifact | shares compounds with Rin1-Abl PPI inh | inhibitors/quenchers counterscreen | inhibition, % at 6.75 µM | actives 8.5% (n = 1,300) | AID 602125;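 note: ABL1-eGFP fusion protein alone without its partner RIN1-SBP; 0% = protein with vehicle and 100% = wells lacking protein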
GFP quench dose = counter-screen for Rin1-Abl inhibitors: GFP quenchers, dose response; shares compounds with Rin1-Abl PPI inh; GFP fluorescence interference/quenching counterscreen; IC50, µM; 230 tested, under 10 active; AID 602182; call rule not given here;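 note: ABL1-eGFP fusion protein alone without its RIN1 binding partner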
GFP quench-2 = counter-screen for Rin1-Abl interaction inhibitors: GFP fluorescence quenching; AID 602397; IC50, µM; shares compounds with Rin1-Abl PPI inh; 25 tested, under 10 active; GFP fluorescence quenching counterscreen, biochemical; call rule not given here
* hit, by the source's call; nt = not tested or not shown; ! = not active in a repeat. Cut-off read from the data, not from the text of the source, unless noted: active = inhibition above about 6.5%; inactive = the rest.

SMILES	Rin1-Abl PPI inh	TbMetRS inhib	Rev-erbA mod	PG9 Ab binder	Rin1-Abl confirm	GFP quench-1	others
COc1ccc(CNC(=O)c2cccc3c(-c4cnn(C)c4)coc23)cc1OC	12*	0	11	0	-2	0
COc1cccc(CNC(=O)CCCNC(=O)c2ccc(Cl)cc2)c1	-2	0	-4	-4	nt	nt
C[C@@H]1O[C@@H](Oc2c(-c3cc(O)c(O)c(O)c3)oc3cc(O)cc(O)c3c2=O)[C@H](O)[C@H](O)[C@H]1O	44*	1	-9	-8	45*	17*
CCCCn1c(N)c(N(CCC(C)C)C(=O)C2CC(=O)N(c3ccc(OC)cc3OC)C2)c(=O)[nH]c1=O (configuration not stated)	1	0	-1	3	nt	nt
COc1cc(-c2cc(-c3ccccc3)nc(SCC(=O)O)c2C#N)cc(OC)c1OC	-2	-1	-2	-2	nt	nt
COC(=O)c1cccc(NC(=O)c2ccc[n+]([O-])c2)c1	17*	0	0	-1	23*	1	GFP quench dose=>67
C#CCOc1ccc(/C=C2/C(=O)N(c3cccc(C(=O)O)c3)N=C2C)cc1OC	16*	0	-8	-3	2	0
COc1ccccc1OCc1ccc(C(=O)N2CCN(C(=O)c3ccco3)CC2)cc1	10*	-1	-3	-1	21*	0	GFP quench dose=>68
CC1(C)C(=O)OC(c2c(F)c(F)c(F)c(F)c2F)C2(CCCCC2)C1=O (configuration not stated)	7.5*	-1	-3	1	-2	1
O=C(O)c1cccc2cccc(-c3c4ccc(=O)c(O)c-4oc4c(O)c(O)ccc34)c12	41*	0	-38	2	45*	28*
Clc1ccc(-n2ncc3c(N4CCCCCC4)ncnc32)cc1	2	0	-5	1	nt	nt
COc1ccc(-c2c(C)nc3c(-c4ccccn4)cnn3c2N)cc1	2	-1	7	1	nt	nt
CCCCn1c(=O)[nH]c2nc3cc(N)ccc3nc2c1=O	-39	1	14	-11	nt	nt
O=C1c2c(O)cccc2C(C2OC(CO)C(O)C(O)C2O)c2cc(CO)cc(O)c21 (configuration not stated)	nt	nt	0	nt	nt	nt
CCCOc1ccc(/C(O)=C2/C(=O)C(=O)N(CCCn3ccnc3)C2c2cccs2)cc1 (configuration not stated)	3	0	1	0	nt	nt
C[C@@H]1O[C@@H](Oc2c(-c3ccc(O)c(O)c3)oc3cc(O)cc(O)c3c2=O)[C@H](O)[C@H](O)[C@H]1O	18*!	0	3	-3	12*	3
COc1ccc(C(=O)N/N=C(\C)c2ccc3c(c2)C2C=CCC2C(c2ccccc2)N3)cc1 (configuration not stated)	-2	-1	nt	nt	nt	nt
Cc1ccc(S(=O)(=O)Nc2cccc3ncccc23)cc1	-2	0	-3	0	nt	nt
CC(=O)c1c(C)[nH]c(C(=O)Nc2ccccc2N2CCOCC2)c1C	4.7*	1	10	1	-3	0
CC1=C(C(=O)OC(C)C)C2(O)C(=O)c3ccccc3C2(O)N1 (configuration not stated)	13*	0	1	1	-2	-1
CCOC(=O)CCCCC(=O)c1[nH]c(=O)[nH]c1C[n+]1ccc(C)cc1	23*	-1	1	2	30*	2	GFP quench dose=>68
Cc1cc(=O)n2nc(N3CCCC(C(=O)NCc4ccc(F)cc4)C3)sc2n1 (configuration not stated)	3	0	0	-1	nt	nt
COc1cc(-c2cc(NC=O)c3ncc(-c4ccc(C(C)=O)cc4)n3c2)ccc1O	-8	0	-6	-2	nt	nt
CCOC(=O)CCCCC(=O)c1[nH]c(=O)[nH]c1CSc1nc(C)cc(=O)[nH]1	82*	0	1	1	86*	0	GFP quench dose=>68
CCOC(=O)[C@]12CCCCC/C=C\1N(CCc1ccc(Cl)cc1)C(=O)[C@H]2CC(=O)N1CCSCC1	nt	nt	-1	nt	nt	nt
CC(=O)OCCN(CCCn1c(-c2ccncc2)nc2ccccc21)c1nc(CN2CCCCC2)cs1	8.4*	0	-1	-2	2	0
CCCSc1nc(C)cc(=O)[nH]1	1	0	-1	3	nt	nt
CCOc1ccc(C2C(C#N)=C(C)NC3=C2C(=O)c2ccccc23)cc1 (configuration not stated)	-5	0	2	-4	nt	nt
Cc1c(Cl)ccc2c(C(=O)O)cc(-c3ccccc3)nc12	1	0	-2	4	nt	nt
C[C@@H]1NC(=O)N[C@@H]1CCCCCC(=O)O	92*	-1	-10	1	95*	0	GFP quench dose=>68
